Data: ChEMBL document CHEMBL1124784, “Synthesis and bioactivity of a new class of rigid glutamate analogues. Modulators of the N-methyl-D-aspartate receptor” (1990)
Several values for one entry are separate records, joined by “and”; a condition that tells them apart may be missing. Equal values may be shown once.

Assays:
[1] = test system: Cerebellar granule neurone; assay: Stimulation caused by Aspartate in Cerebellar Granule Cells at 50 uM concentration; format: functional, Rattus norvegicus
Method in brief: (§1)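 Rat cerebellar granule cells (8-day-old rats), cultured 8–9 days; HEPES saline pH 7.35 with 1.3 mM CaCl2, 45CaCl2 tracer 10 min, then azetidine 50 μM 15 min at 37 °C, then agonist 10 min. Kainate/quisqualate media held 1 mM MgCl2 and 10 μM CPP. Choline/EGTA wash stop; 45Ca uptake per mg protein.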

[2] = test system: Cerebellar granule neurone; assay: Stimulation caused by Aspartate in Cerebellar Granule Cells at 50 uM concentration in presence of 10 uM CPP; format: functional, Rattus norvegicus; method in brief: as §1
[3] = test system: Cerebellar granule neurone; assay: Stimulation caused by Aspartate in Cerebellar Granule Cells at 50 uM concentration in presence of 100 uM kainate; format: functional, Rattus norvegicus; method in brief: as §1
[4] = test system: Cerebellar granule neurone; assay: Stimulation caused by Aspartate in Cerebellar Granule Cells at 50 uM concentration in presence of 100 uM quisqualate; format: functional, Rattus norvegicus; method in brief: as §1
[5] = test system: Cerebellar granule neurone; assay: Stimulation caused by Aspartate in Cerebellar Granule Cells at 50 uM concentration in presence of 1 uM glutamate; format: functional, Rattus norvegicus; method in brief: as §1
[6] = test system: Cerebellar granule neurone; assay: Stimulation caused by Aspartate in Cerebellar Granule Cells at 50 uM concentration in presence of 50 uM NMDA; format: functional, Rattus norvegicus; method in brief: as §1
[7] = test system: Cerebellar granule neurone; assay: Stimulation caused by Glutamate in Cerebellar Granule Cells over basal stimulation; format: functional, Rattus norvegicus
Method in brief: (§2)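 Cerebellar granule cells preincubated 15 min with 50 μM azetidine, then 10 min without (basal) or with 10 μM glutamate or 10 μM aspartate; 45Ca2+ influx measured. Percent stimulation relative to agonist alone (100%) after subtracting respective basal values; means ± SEM of four experiments.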

[8] = test system: Cerebellar granule neurone; assay: Ability to induce calcium uptake in cerebellar granule cells was determined at 50 uM concentration in presence of 100 uM kainate (control = 56+/-3.7); format: functional, Rattus norvegicus; method in brief: as §1
[9] = test system: Cerebellar granule neurone; assay: Ability to induce calcium uptake in cerebellar granule cells was determined at 50 uM concentration in presence of 100 uM quisqualate (control=15+/-1.2); format: functional, Rattus norvegicus; method in brief: as §1
[10] = test system: Cerebellar granule neurone; assay: Ability to induce calcium uptake in cerebellar granule cells was determined at 50 uM concentration in presence of 10 uM CPP (control= 5.4+/-0.3); format: functional, Rattus norvegicus; method in brief: as §1
[11] = test system: Cerebellar granule neurone; assay: Ability to induce calcium uptake in cerebellar granule cells was determined at 50 uM concentration in presence of 1 uM glutamate (control= 39+/-3.8); format: functional, Rattus norvegicus; method in brief: as §1
[12] = test system: Cerebellar granule neurone; assay: Ability to induce calcium uptake in cerebellar granule cells was determined at 50 uM concentration in presence of 50 uM NMDA (control = 91+/-6.5); format: functional, Rattus norvegicus; method in brief: as §1
[13] = test system: Cerebellar granule neurone; assay: Ability to induce calcium uptake in cerebellar granule cells was determined at 50 uM concentration (control= 16+/-1.5); format: functional, Rattus norvegicus; method in brief: as §1
[14] = test system: Cerebellar granule neurone; assay: Influx of calcium in Cerebellar Granule Cells of rat after 10 min of incubation with compound; format: functional; method in brief: as §2
[15] = test system: Cerebellar granule neurone; assay: Influx of calcium in Cerebellar Granule Cells of rat after 10 min of incubation with compound and 10 uM aspartate; format: functional; method in brief: as §2
[16] = test system: Cerebellar granule neurone; assay: Influx of calcium in Cerebellar Granule Cells of rat after 10 min of incubation with compound and 10 uM glutamate; format: functional; method in brief: as §2
Rattus norvegicus [17] = species on record: Rattus norvegicus; assay: Effect on fractional [3H]GABA release from rat forebrain neurons in culture; format: functional
Method in brief: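 Embryonic rat forebrain neurons cultured 8–9 days, loaded with 1 μCi/mL [3H]GABA 60–90 min at 37 °C, washed eight times at 5 min intervals in Mg2+-free HEPES saline, then agonist added; CGS 19755 (100 μM) where used added 5 min before. Evoked efflux minus basal, as fraction of remaining cell tritium (SDS-solubilized); 4–6 wells.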

[18] = test system: Cerebellar granule neurone; assay: Stimulation caused by aspartate in Cerebellar Granule Cells over basal stimulation; format: functional, Rattus norvegicus; method in brief: as §2
Rattus norvegicus [19] = species on record: Rattus norvegicus; assay: Effect on fractional [3H]GABA release from rat forebrain neurons in culture in the presence of 100 uM CGS 19755
[20] = test system: Cerebellar granule neurone; assay: Stimulation caused by Aspartate in Cerebellar Granule Cells at 50 uM concentration in presence of 10 uM aspartate
[21] = test system: Cerebellar granule neurone; assay: Ability to induce calcium uptake in cerebellar granule cells was determined at 50 uM concentration in presence of 10 uM aspartate (control = 43+/-2.9)

O=C(O)[C@@H]1C[C@H](C(=O)O)N1
Stimulation [1]: 144% | Stimulation [2]: 91% | Stimulation [3]: 93% | Stimulation [4]: 100% | Stimulation [5]: 268% | Stimulation [6]: 151% | Stimulation [7]: 186% | Influx [8]: 52 nM/mg | Influx [9]: 15 nM/mg | Influx [10]: 4.9 nM/mg | Influx [11]: 85 nM/mg | Influx [12]: 136 nM/mg | Influx [13]: 23 nM/mg | Influx [14]: 25 nM/mg and 21 nM/mg | Influx [15]: 68 nM/mg | Influx [16]: 92 nM/mg | Release (Rattus norvegicus [17]): 1.04% | Stimulation [18]: 175% | Release (Rattus norvegicus [19]): -0.08% | Stimulation [20]: 193% | Influx [21]: 75 nM/mg

CC(=O)N1[C@@H](C(=O)O)C[C@H]1C(=O)O
Influx [14]: 16 nM/mg

NC(=O)[C@@H]1C[C@H](C(N)=O)N1
Influx [14]: 15 nM/mg

CC(C)(C)OC(=O)[C@H]1C[C@@H](C(=O)O)N1
Stimulation [7]: 144% | Influx [14]: 15 nM/mg | Influx [15]: 52 nM/mg | Influx [16]: 67 nM/mg | Stimulation [18]: 136%

COC(=O)[C@@H]1C[C@H](C(=O)OC)N1
Influx [14]: 19 nM/mg

COC(=O)[C@H]1C[C@@H](C(=O)OC(C)(C)C)N1
Stimulation [7]: 111% | Influx [14]: 14 nM/mg | Influx [15]: 43 nM/mg | Influx [16]: 54 nM/mg | Stimulation [18]: 107%

COC(=O)[C@H]1C[C@@H](C(=O)O)N1
Influx [14]: 18 nM/mg

NC(=O)[C@@H]1C[C@H](C(=O)O)N1
Influx [14]: 20 nM/mg

COC(=O)[C@@H]1C[C@@H](C(=O)OC(C)(C)C)N1
Stimulation [7]: 105% | Influx [14]: 15 nM/mg | Influx [16]: 52 nM/mg

O=C(O)[C@@H]1CCN1
Influx [14]: 16 nM/mg | Influx [15]: 44.5 nM/mg | Stimulation [18]: 105%

CN[C@H](CC(=O)O)C(=O)O [N-METHYL-D-ASPARTIC ACID (NMDA)]
Release (Rattus norvegicus [17]): 0.73% | Release (Rattus norvegicus [19]): 0.09%

O=C(O)[C@H]1C[C@@H](C(=O)O)N1Cc1ccccc1
Influx [14]: 15 nM/mg

O=C(O)[C@@H]1C[C@@H](C(=O)O)N1
Stimulation [7]: 106% | Influx [14]: 14 nM/mg | Influx [16]: 52 nM/mg

CCCCCCN1[C@@H](C(=O)O)C[C@H]1C(=O)O
Influx [14]: 16 nM/mg

C=C(C)[C@H]1CN[C@H](C(=O)O)[C@H]1CC(=O)O [KAINIC ACID]
Release (Rattus norvegicus [17]): 2.65% | Release (Rattus norvegicus [19]): 2.63%

O=C(O)[C@H]1C[C@@H](CO)N1
Influx [14]: 19 nM/mg | Influx [15]: 58 nM/mg

CC(C)(C)OC(=O)[C@@H]1C[C@@H](C(=O)O)N1
Stimulation [7]: 97% | Influx [14]: 16 nM/mg | Influx [16]: 51 nM/mg
